Experimental data pooled from the literature.
Lines come from different studies, so protocols differ.
CNR1: Cannabinoid receptor 1 (CNR1, Homo sapiens, UniProt P21554)
PPO3: PPO3 (Agaricus bisporus, UniProt C7FF04)

| SMILES | target | assay | conditions | quantity | value |
| --- | --- | --- | --- | --- | --- |
| c1cncc([C@@H]2CCCN2)c1 | Neuronal acetylcholine receptor; alpha4/beta2 (Rattus norvegicus, UniProt P09483+P12390) | ligand displacement, radioligand | 50 µM | inhibition | 88.1% |
| CCCCC/C=C\[C@H](C)/C=C\C/C=C\Cc1ccccc1CCCC(=O)OC(CO)CO | CNR1 | β-arrestin recruitment, agonist |  | Emax | 10% |
| COc1cc(/C=C/C(=O)O)ccc1OCc1cn(CC(=O)Nc2ccccc2C)nn1 | PPO3 | enzyme activity, inhibitor | 40 µM | inhibition | 16% |
| CC(C)CC(=O)OC[C@H]1O[C@@](C#N)(c2ccc3c(N)ncnn23)[C@H](O)[C@@H]1O | CNR1 | cell-free assay | 20 µM | inhibition | -4% |
| [2H]c1c([2H])c([C@]2([2H])CCCN2C(=O)C(C)(C)Oc2ccc3cn[nH]c3c2)c([2H])c([2H])c1C([2H])([2H])[2H] | Mitogen-activated protein kinase kinase kinase 3 (MAP3K3, Homo sapiens, UniProt Q99759) | binding, competition with immobilised ligand | 1 µM | remaining binding | 100% |
| CCCCCc1ccccc1C/C=C\C/C=C\C/C=C\CCCC(=O)N[C@H](C)CO | CNR1 | β-arrestin recruitment, agonist |  | Emax | 42% |
| COc1cc(/C=C/C(=O)O)ccc1OCc1cn(CC(=O)Nc2ccccc2[N+](=O)[O-])nn1 | PPO3 | enzyme activity, inhibitor | 40 µM | inhibition | 11.5% |
| CCCCC/C=C\C/C=C\C/C=C\Cc1ccccc1CCCC(=O)N[C@H](C)CO | CNR1 | β-arrestin recruitment, agonist |  | Emax | 80% |
| COc1cc2c3c(c1OC)-c1c(cccc1OC)CC3N(C)CC2 (racemic) | 5-hydroxytryptamine receptor 2A (HTR2A, Homo sapiens, UniProt P28223) | ligand displacement, radioligand | 10 µM | inhibition | 42% |
| COc1cc(/C=C/C(=O)O)ccc1OCc1cn(CC(=O)Nc2cccc([N+](=O)[O-])c2)nn1 | PPO3 | enzyme activity, inhibitor | 40 µM | inhibition | 12.1% |
| CN1CCC[C@H]1c1cccnc1 | Histamine H4 receptor (HRH4, Homo sapiens, UniProt Q9H3N8) | ligand displacement | 50 µM | inhibition | -19.9% |
| COc1cc(/C=C/C(=O)O)ccc1OCc1cn(CC(=O)Nc2ccc(Cl)cc2)nn1 | PPO3 | enzyme activity, inhibitor | 40 µM | inhibition | 12.3% |
| CCCCC/C=C\C/C=C\C/C=C\C/C=C\CCCC(=O)OC(CO)CO | CNR1 | β-arrestin recruitment, agonist |  | Emax | 96% |
